Values after ≈ are worked out from the molar mass of the structure shown.
Tests used:
Bel-7402 = assay: Antiproliferative activity against Bel7402 cells after 72 hrs by MTT assay; assay type: functional, cell-based; settings: Homo sapiens, Bel-7402, 72 h
In short: (§1)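 Cells were exposed to compound for 72 h. MTT in RPMI-1640 was then added and incubated for a further 4 h at 37 °C. Three replicate wells were used per point. IC50 for cell-viability inhibition was calculated from three independent experiments.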

[1] = Antiproliferative activity against ECA109 cells after 72 hrs by MTT assay; assay type: functional, cell-based; settings: Homo sapiens, ECa-109, 72 h; in short: as §1
PC-3 = assay: Antiproliferative activity against PC3 cells after 72 hrs by MTT assay; assay type: functional, cell-based; settings: Homo sapiens, PC-3, 72 h; in short: as §1
MCF7 = assay: Antiproliferative activity against MCF7 cells after 72 hrs by MTT assay; assay type: functional, cell-based; settings: Homo sapiens, MCF7, 72 h; in short: as §1
HL-60 [2] = assay: Antiproliferative activity against HL60 cells after 72 hrs by MTT assay; assay type: functional, cell-based; settings: Homo sapiens, HL-60, 72 h; in short: as §1
A549 = assay: Antiproliferative activity against A549 cells after 72 hrs by MTT assay; assay type: functional, cell-based; settings: Homo sapiens, A549, 72 h; in short: as §1
HL-60 [3] = assay: Induction of apoptosis in HL60 cells assessed as DNA fragmentation at 0.5 ug/mL after 48 hrs by flow cytometry; assay type: functional, Homo sapiens
In short: (§2)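 HL-60 cells in exponential growth were treated for 48 h. They were washed twice in PBS and fixed in 70% ethanol at −20 °C. Cells were then RNase-treated for 1 h at 37 °C and stained with propidium iodide for 30 min at 4 °C. DNA content of 2 × 10⁴ cells was read by flow cytometry, and the sub-G0/G1 fraction was taken as apoptotic.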

HL-60 [4] = assay: Induction of apoptosis in HL60 cells assessed as DNA fragmentation at 1.0 ug/mL after 48 hrs by flow cytometry; assay type: functional, Homo sapiens; in short: as §2
HL-60 [5] = assay: Induction of apoptosis in HL60 cells assessed as DNA fragmentation at 2 ug/mL after 48 hrs by flow cytometry; assay type: functional, Homo sapiens; in short: as §2
CCRF S-180 [6] = assay: Antitumor activity against S180 cells inoculated in ICR mouse assessed as tumor weight at 80 mg/kg, ip after 8 days; assay type: functional; settings: route intraperitoneal
In short: (§3)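 S180 sarcoma was first passaged in mice for 7 days, then 2.5 × 10⁶ viable cells/mouse were injected s.c. into the armpit of female ICR mice. Compound was given i.p. once daily for 7 consecutive days, starting 24 h after inoculation. Group sizes were 10, or 20 for the saline control. Cyclophosphamide 50.0 mg/kg was the positive control. On day 8 tumors were excised and weighed, and inhibition = (C − T)/C × 100 using mean tumor weights.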

CCRF S-180 [7] = assay: Antitumor activity against S180 cells inoculated in ICR mouse assessed as inhibition at 80 mg/kg, ip after 8 days relative to control; assay type: functional; settings: CCRF S-180, ip, 192 h, route intraperitoneal; in short: as §3
CCRF S-180 [8] = assay: Antitumor activity against S180 cells inoculated in ICR mouse assessed as inhibition at 50 mg/kg, ip after 8 days relative to control; set-up: scale not given: the % may be the effect or the level left; settings: route intraperitoneal

IC50 (Bel-7402) [µg/mL]	IC50 (PC-3) [µg/mL]	IC50 (MCF7) [µg/mL]	IC50 (HL-60 [2]) [µg/mL]	IC50 (A549) [µg/mL]	Structure (SMILES)	IC50 [1] [µg/mL]	Activity (HL-60 [3]) [%]	Activity (HL-60 [4]) [%]	Activity (HL-60 [5]) [%]	Activity (CCRF S-180 [6]) [g]	inhibition in vivo at 80 mg/kg (CCRF S-180 [7]) [%]	Activity (CCRF S-180 [8]) [%]
> 50	2.9 (≈ 4.73 µM)	5.5 (≈ 8.97 µM)	3.2 (≈ 5.22 µM)	5.4 (≈ 8.81 µM)	COc1cc(OC)c2c(c1Cl)OC(OC)(c1ccc(Cl)cc1)C1(OC)SN(c3ccc([N+](=O)[O-])cc3Cl)N=C21 (racemic)	5.7 (≈ 9.3 µM)						
> 50	> 50	> 25	> 25	> 50	CCOC12SN(c3ccc([N+](=O)[O-])cc3Cl)N=C1c1cc(C)ccc1OC2(OCC)c1cc2c(cc1Cl)OCO2 (racemic)	> 50						
21.8 (≈ 39.2 µM)	> 50	> 25	> 25	> 50	CCOC12SN(c3ccc([N+](=O)[O-])cc3Cl)N=C1c1cc(C)ccc1OC2(OCC)c1ccc(OC)cc1 (racemic)	> 50						
10.3 (≈ 17.8 µM)	3.1 (≈ 5.35 µM)	4.1 (≈ 7.07 µM)	2.8 (≈ 4.83 µM)	4.9 (≈ 8.46 µM)	CCOC12SN(c3ccc(S(C)(=O)=O)cc3Cl)N=C1c1ccccc1OC2(OCC)c1ccc(Cl)cc1 (racemic)	5.9 (≈ 10.2 µM)	3.9	25.3	68.3	0.63	48.2	
8.2 (≈ 15.1 µM)	5.7 (≈ 10.5 µM)	23.3 (≈ 43 µM)	3.3 (≈ 6.09 µM)	5.1 (≈ 9.41 µM)	CCOC12SN(c3ccc([N+](=O)[O-])cc3Cl)N=C1c1ccccc1OC2(OCC)c1ccc(OC)cc1 (racemic)	9.6 (≈ 17.7 µM)						
7.3 (≈ 12.3 µM)	6 (≈ 10.1 µM)	2.5 (≈ 4.21 µM)	6 (≈ 10.1 µM)	10.3 (≈ 17.4 µM)	CCOC12SN(c3ccc(S(C)(=O)=O)cc3Cl)N=C1c1cc(C)ccc1OC2(OCC)c1ccc(Cl)cc1 (racemic)	11.5 (≈ 19.4 µM)						
18.6 (≈ 33.2 µM)	> 50	> 25	> 25	7.8 (≈ 13.9 µM)	CCOC12SN(c3ccc([N+](=O)[O-])cc3Cl)N=C1c1cc(C)ccc1OC2(OCC)c1ccc(Cl)cc1 (racemic)	14.8 (≈ 26.4 µM)						
> 50	> 50	> 25	> 25	> 50	CCOC12SN(c3ccc([N+](=O)[O-])cc3Cl)N=C1c1cc(C)ccc1OC2(OCC)c1cc(OC)c(OC)cc1Cl (racemic)	> 50						
					O=P1(N(CCCl)CCCl)NCCCO1 (stereo not given) [CYCLOPHOSPHAMIDE ANHYDROUS]							45.4
40.4 (≈ 68.6 µM)	0.6 (≈ 1.02 µM)	> 25	0.6 (≈ 1.02 µM)	1.1 (≈ 1.87 µM)	CCOC12SN(c3ccc(S(C)(=O)=O)cc3Cl)N=C1c1cc(C)ccc1OC2(OCC)c1ccc(OC)cc1 (racemic)	1.5 (≈ 2.55 µM)						
24.8 (≈ 36.8 µM)	> 50	12.6 (≈ 18.7 µM)	5.6 (≈ 8.31 µM)	14.5 (≈ 21.5 µM)	CCOC12SN(c3ccc(S(C)(=O)=O)cc3Cl)N=C1c1c(OC)cc(OC)c(Cl)c1OC2(OCC)c1ccc(Cl)cc1 (racemic)	20.1 (≈ 29.8 µM)						
11.8 (≈ 21.6 µM)	4.1 (≈ 7.5 µM)	15 (≈ 27.5 µM)	2.2 (≈ 4.03 µM)	3.8 (≈ 6.95 µM)	CCOC12SN(c3ccc([N+](=O)[O-])cc3Cl)N=C1c1ccccc1OC2(OCC)c1ccc(Cl)cc1 (racemic)	6.9 (≈ 12.6 µM)						
> 50	19.2 (≈ 30.2 µM)	> 25	23.2 (≈ 36.4 µM)	17.7 (≈ 27.8 µM)	CCOC12SN(c3ccc([N+](=O)[O-])cc3Cl)N=C1c1c(OC)cc(OC)c(Cl)c1OC2(OCC)c1ccc(OC)cc1 (racemic)	> 50						
23.5 (≈ 40.9 µM)	3.5 (≈ 6.09 µM)	> 25	1.8 (≈ 3.13 µM)	3.3 (≈ 5.74 µM)	CCOC12SN(c3ccc(S(C)(=O)=O)cc3Cl)N=C1c1ccccc1OC2(OCC)c1ccc(OC)cc1 (racemic)	5.9 (≈ 10.3 µM)						
> 50	15.8 (≈ 24.7 µM)	> 25	6.7 (≈ 10.5 µM)	> 50	CCOC12SN(c3ccc([N+](=O)[O-])cc3Cl)N=C1c1c(OC)cc(OC)c(Cl)c1OC2(OCC)c1ccc(Cl)cc1 (racemic)	> 50						
> 50	16.6 (≈ 74 µM)	> 25	3.4 (≈ 15.2 µM)	14.2 (≈ 63.3 µM)	O=C1CC(c2ccccc2)Oc2ccccc21 (stereo not given) [FLAVANONE]	27.7 (≈ 124 µM)						
10.5 (≈ 18.3 µM)	2.4 (≈ 4.19 µM)	19.8 (≈ 34.6 µM)	1.3 (≈ 2.27 µM)	2.5 (≈ 4.37 µM)	CCOC12SN(c3ccc(NC(C)=O)cc3Cl)N=C1c1cc(C)ccc1OC2(OCC)c1ccc(Cl)cc1 (racemic)	4.1 (≈ 7.16 µM)						
21.3 (≈ 38.1 µM)	4.1 (≈ 7.34 µM)	23.3 (≈ 41.7 µM)	2.2 (≈ 3.94 µM)	4.2 (≈ 7.52 µM)	CCOC12SN(c3ccc(NC(C)=O)cc3Cl)N=C1c1ccccc1OC2(OCC)c1ccc(Cl)cc1 (racemic)	9.6 (≈ 17.2 µM)						
> 50	7.3 (≈ 11.8 µM)	> 25	16.8 (≈ 27.1 µM)	> 50	CCOC12SN(c3ccc([N+](=O)[O-])cc3Cl)N=C1c1c(OC)cc(OC)c(Cl)c1OC2(OCC)c1ccc(C)cc1 (racemic)	7.3 (≈ 11.8 µM)						
> 50	> 50	> 25	> 25	> 50	CCOC12SN(c3ccc([N+](=O)[O-])cc3Cl)N=C1c1c(OC)cc(OC)c(Cl)c1OC2(OCC)c1ccccc1Cl (racemic)	> 50						

Reference: ChEMBL document CHEMBL1142889, “Synthesis and anticancer activity of a novel class of flavonoids: 2,4-diarylchromane[4,3-d]-delta(1,9b)-1,2,3-thiadiazolines” (Eur J Med Chem, 2007)
